Laboratory results reported in ChEMBL document CHEMBL3632558, “Synthesis, antimycobacterial and antibacterial activity of l-[(1R,2S)-2-fluorocyclopropyl]naphthyridone derivatives containing an oxime-functionalized pyrrolidine moiety” (2015).
Values after ≈ are worked out from the molar mass of the structure shown.

How the values were obtained:
Type in all cases: functional
Staphylococcus aureus [1] = assay: Antibacterial activity against methicillin-sensitive Staphylococcus aureus 14-1 after 18 to 24 hrs
Summary of the method: (§1)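 MIC by standard NCCLS reference procedure (M100-S11); lowest concentration of compound inhibiting visible bacterial growth after incubation at 35 °C for 18–24 h, read as complete inhibition of growth. Ciprofloxacin, levofloxacin and moxifloxacin run alongside as reference agents.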

Enterococcus faecium [2] = assay: Antibacterial activity against Enterococcus faecium 14-1 after 18 to 24 hrs; summary of the method: as §1
[3] = tested on: Mycobacterium tuberculosis; assay: Antimycobacterial activity against Mycobacterium tuberculosis H37Rv ATCC 27294 by alamar blue assay
Summary of the method: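 Microplate Alamar Blue Assay; MIC is the lowest concentration giving ≥90% reduction in fluorescence relative to the mean of replicate bacterium-only controls. MDR strain 6133 is resistant to isoniazid and rifampicin.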

Pseudomonas aeruginosa [4] = assay: Antibacterial activity against Pseudomonas aeruginosa 14-19 after 18 to 24 hrs; summary of the method: as §1
Enterococcus faecium [5] = assay: Antibacterial activity against Enterococcus faecium 14-6 after 18 to 24 hrs; summary of the method: as §1
Pseudomonas aeruginosa [6] = assay: Antibacterial activity against Pseudomonas aeruginosa 14-9 after 18 to 24 hrs; summary of the method: as §1
Klebsiella pneumoniae [7] = assay: Antibacterial activity against Klebsiella pneumoniae 14-4 after 18 to 24 hrs; summary of the method: as §1
Klebsiella pneumoniae [8] = assay: Antibacterial activity against Klebsiella pneumoniae 14-3 after 18 to 24 hrs; summary of the method: as §1
Staphylococcus aureus [9] = assay: Antibacterial activity against methicillin-sensitive Staphylococcus aureus 14-3 after 18 to 24 hrs; summary of the method: as §1
Enterococcus faecalis [10] = assay: Antibacterial activity against Enterococcus faecalis 14-1 after 18 to 24 hrs; summary of the method: as §1
Enterococcus faecalis [11] = assay: Antibacterial activity against Enterococcus faecalis 14-2 after 18 to 24 hrs; summary of the method: as §1
[12] = tested on: Staphylococcus epidermidis; assay: Antibacterial activity against methicillin-resistant Staphylococcus epidermidis 14-37 after 18 to 24 hrs
[13] = tested on: Staphylococcus epidermidis; assay: Antibacterial activity against methicillin-resistant Staphylococcus epidermidis 14-21 after 18 to 24 hrs
Pseudomonas aeruginosa [14] = assay: Antibacterial activity against Pseudomonas aeruginosa 14-16 after 18 to 24 hrs; summary of the method: as §1
Staphylococcus aureus [15] = assay: Antibacterial activity against methicillin-sensitive Staphylococcus aureus 14-4 after 18 to 24 hrs; summary of the method: as §1
Staphylococcus aureus [16] = assay: Antibacterial activity against methicillin-resistant Staphylococcus aureus 14-5 after 18 to 24 hrs
[17] = tested on: Staphylococcus epidermidis; assay: Antibacterial activity against methicillin-sensitive Staphylococcus epidermidis 14-2 after 18 to 24 hrs; summary of the method: as §1
Klebsiella pneumoniae [18] = assay: Antibacterial activity against ESBL-positive Klebsiella pneumoniae 14-17 after 18 to 24 hrs; summary of the method: as §1
Escherichia coli [19] = assay: Antibacterial activity against ESBL-positive Escherichia coli 14-2 after 18 to 24 hrs; summary of the method: as §1
Streptococcus pneumoniae = assay: Antibacterial activity against Streptococcus pneumoniae ATCC 19615 after 18 to 24 hrs; summary of the method: as §1
[20] = tested on: Staphylococcus epidermidis; assay: Antibacterial activity against methicillin-resistant Staphylococcus epidermidis 14-39 after 18 to 24 hrs
Klebsiella pneumoniae [21] = assay: Antibacterial activity against ESBL-positive Klebsiella pneumoniae 14-18 after 18 to 24 hrs; summary of the method: as §1
Pseudomonas aeruginosa [22] = assay: Antibacterial activity against Pseudomonas aeruginosa 14-15 after 18 to 24 hrs; summary of the method: as §1
Staphylococcus aureus [23] = assay: Antibacterial activity against methicillin-resistant Staphylococcus aureus 14-4 after 18 to 24 hrs
Staphylococcus aureus [24] = assay: Antibacterial activity against methicillin-sensitive Staphylococcus aureus 14-2 after 18 to 24 hrs; summary of the method: as §1
Escherichia coli [25] = assay: Antibacterial activity against Escherichia coli 14-1 after 18 to 24 hrs; summary of the method: as §1
Enterococcus faecium [26] = assay: Antibacterial activity against Enterococcus faecium 14-2 after 18 to 24 hrs; summary of the method: as §1
Staphylococcus aureus [27] = assay: Antibacterial activity against Staphylococcus aureus CMCC 26003 after 18 to 24 hrs; summary of the method: as §1
Escherichia coli [28] = assay: Antibacterial activity against ESBL-positive Escherichia coli 14-1 after 18 to 24 hrs; summary of the method: as §1
Escherichia coli [29] = assay: Antibacterial activity against Escherichia coli ATCC 25922 after 18 to 24 hrs; summary of the method: as §1
Klebsiella pneumoniae [30] = assay: Antibacterial activity against Klebsiella pneumoniae 14-1 after 18 to 24 hrs; summary of the method: as §1
Pseudomonas aeruginosa [31] = assay: Antibacterial activity against Pseudomonas aeruginosa ATCC 27853 after 18 to 24 hrs; summary of the method: as §1
[32] = tested on: Staphylococcus epidermidis; assay: Antibacterial activity against methicillin-resistant Staphylococcus epidermidis 14-22 after 18 to 24 hrs
Escherichia coli [33] = assay: Antibacterial activity against Escherichia coli 14-2 after 18 to 24 hrs; summary of the method: as §1
Klebsiella pneumoniae [34] = assay: Antibacterial activity against ESBL-positive Klebsiella pneumoniae 14-19 after 18 to 24 hrs; summary of the method: as §1
Pseudomonas aeruginosa [35] = assay: Antibacterial activity against Pseudomonas aeruginosa 14-14 after 18 to 24 hrs; summary of the method: as §1
Klebsiella pneumoniae [36] = assay: Antibacterial activity against Klebsiella pneumoniae 14-2 after 18 to 24 hrs; summary of the method: as §1
Enterococcus faecium [37] = assay: Antibacterial activity against Enterococcus faecium 14-5 after 18 to 24 hrs; summary of the method: as §1

Row | SMILES | MIC (Staphylococcus aureus [1]) [µg/mL] | MIC (Enterococcus faecium [2]) [µg/mL] | MIC90 [3] [µg/mL] | MIC (Pseudomonas aeruginosa [4]) [µg/mL] | MIC (Enterococcus faecium [5]) [µg/mL] | MIC (Pseudomonas aeruginosa [6]) [µg/mL] | MIC (Klebsiella pneumoniae [7]) [µg/mL] | MIC (Klebsiella pneumoniae [8]) [µg/mL] | MIC (Staphylococcus aureus [9]) [µg/mL] | MIC (Enterococcus faecalis [10]) [µg/mL] | MIC (Enterococcus faecalis [11]) [µg/mL] | MIC [12] [µg/mL] | MIC [13] [µg/mL] | MIC (Pseudomonas aeruginosa [14]) [µg/mL] | MIC (Staphylococcus aureus [15]) [µg/mL] | MIC (Staphylococcus aureus [16]) [µg/mL] | MIC [17] [µg/mL] | MIC (Klebsiella pneumoniae [18]) [µg/mL] | MIC (Escherichia coli [19]) [µg/mL] | MIC (Streptococcus pneumoniae) [µg/mL] | further results
1 | CC1(N)CN(c2nc3c(cc2F)c(=O)c(C(=O)O)cn3[C@@H]2C[C@@H]2F)C/C1=N\OCc1ccccc1 (some centres undefined) | 16 (≈ 33.1 µM) | > 128 | 0.923 (≈ 1.91 µM) | 64 (≈ 132 µM) | > 128 | 64 (≈ 132 µM) | > 128 | > 128 | 0.5 (≈ 1.03 µM) | 128 (≈ 265 µM) | 2 (≈ 4.14 µM) | 128 (≈ 265 µM) | 64 (≈ 132 µM) | 64 (≈ 132 µM) | 1 (≈ 2.07 µM) | 64 (≈ 132 µM) | > 128 | 128 (≈ 265 µM) | > 128 | 0.5 (≈ 1.03 µM) | MIC [20]: 64 µg/mL (≈ 132 µM); MIC (Klebsiella pneumoniae [21]): 128 µg/mL (≈ 265 µM); MIC (Pseudomonas aeruginosa [22]): 64 µg/mL (≈ 132 µM); MIC (Staphylococcus aureus [23]): 32 µg/mL (≈ 66.2 µM); MIC (Staphylococcus aureus [24]): 0.03 µg/mL (≈ 0.0621 µM); MIC (Escherichia coli [25]): > 128 µg/mL; MIC (Enterococcus faecium [26]): > 128 µg/mL; MIC (Staphylococcus aureus [27]): 0.03 µg/mL (≈ 0.0621 µM); MIC (Escherichia coli [28]): 64 µg/mL (≈ 132 µM); MIC (Escherichia coli [29]): 2 µg/mL (≈ 4.14 µM); MIC (Klebsiella pneumoniae [30]): > 128 µg/mL; MIC (Pseudomonas aeruginosa [31]): 32 µg/mL (≈ 66.2 µM); MIC [32]: 32 µg/mL (≈ 66.2 µM); MIC (Escherichia coli [33]): > 128 µg/mL; MIC (Klebsiella pneumoniae [34]): > 128 µg/mL; MIC (Pseudomonas aeruginosa [35]): 64 µg/mL (≈ 132 µM); MIC (Klebsiella pneumoniae [36]): > 128 µg/mL; MIC (Enterococcus faecium [37]): > 128 µg/mL
2 | CO/N=C1\CN(c2nc3c(cc2F)c(=O)c(C(=O)O)cn3[C@@H]2C[C@@H]2F)CC1(C)N (some centres undefined) | 16 (≈ 39.3 µM) | > 128 | 0.392 (≈ 0.962 µM) | 32 (≈ 78.6 µM) | > 128 | 16 (≈ 39.3 µM) | > 128 | > 128 | 0.5 (≈ 1.23 µM) | 128 (≈ 314 µM) | 2 (≈ 4.91 µM) | 32 (≈ 78.6 µM) | 128 (≈ 314 µM) | 32 (≈ 78.6 µM) | 0.5 (≈ 1.23 µM) | 128 (≈ 314 µM) | > 128 | 16 (≈ 39.3 µM) | > 128 | 0.25 (≈ 0.614 µM) | MIC [20]: 64 µg/mL (≈ 157 µM); MIC (Klebsiella pneumoniae [21]): 32 µg/mL (≈ 78.6 µM); MIC (Pseudomonas aeruginosa [22]): 32 µg/mL (≈ 78.6 µM); MIC (Staphylococcus aureus [23]): 128 µg/mL (≈ 314 µM); MIC (Staphylococcus aureus [24]): 0.5 µg/mL (≈ 1.23 µM); MIC (Escherichia coli [25]): > 128 µg/mL; MIC (Enterococcus faecium [26]): > 128 µg/mL; MIC (Staphylococcus aureus [27]): 0.25 µg/mL (≈ 0.614 µM); MIC (Escherichia coli [28]): 32 µg/mL (≈ 78.6 µM); MIC (Escherichia coli [29]): 0.5 µg/mL (≈ 1.23 µM); MIC (Klebsiella pneumoniae [30]): > 128 µg/mL; MIC (Pseudomonas aeruginosa [31]): 8 µg/mL (≈ 19.6 µM); MIC [32]: 32 µg/mL (≈ 78.6 µM); MIC (Escherichia coli [33]): > 128 µg/mL; MIC (Klebsiella pneumoniae [34]): > 128 µg/mL; MIC (Pseudomonas aeruginosa [35]): 32 µg/mL (≈ 78.6 µM); MIC (Klebsiella pneumoniae [36]): > 128 µg/mL; MIC (Enterococcus faecium [37]): > 128 µg/mL
3 | CO/N=C1\CN(c2nc3c(cc2F)c(=O)c(C(=O)O)cn3[C@@H]2C[C@@H]2F)CC1(C)CN (some centres undefined) | 2 (≈ 4.75 µM) | 2 (≈ 4.75 µM) | 0.372 (≈ 0.883 µM) | 8 (≈ 19 µM) | 8 (≈ 19 µM) | 4 (≈ 9.49 µM) | 64 (≈ 152 µM) | 128 (≈ 304 µM) | < 0.008 | 32 (≈ 75.9 µM) | 0.125 (≈ 0.297 µM) | 8 (≈ 19 µM) | 2 (≈ 4.75 µM) | 8 (≈ 19 µM) | 0.015 (≈ 0.0356 µM) | 4 (≈ 9.49 µM) | 16 (≈ 38 µM) | 4 (≈ 9.49 µM) | 64 (≈ 152 µM) | 0.015 (≈ 0.0356 µM) | MIC [20]: 8 µg/mL (≈ 19 µM); MIC (Klebsiella pneumoniae [21]): 4 µg/mL (≈ 9.49 µM); MIC (Pseudomonas aeruginosa [22]): 8 µg/mL (≈ 19 µM); MIC (Staphylococcus aureus [23]): 8 µg/mL (≈ 19 µM); MIC (Staphylococcus aureus [24]): 0.015 µg/mL (≈ 0.0356 µM); MIC (Escherichia coli [25]): 32 µg/mL (≈ 75.9 µM); MIC (Enterococcus faecium [26]): 2 µg/mL (≈ 4.75 µM); MIC (Staphylococcus aureus [27]): < 0.008 µg/mL; MIC (Escherichia coli [28]): 4 µg/mL (≈ 9.49 µM); MIC (Escherichia coli [29]): 0.03 µg/mL (≈ 0.0712 µM); MIC (Klebsiella pneumoniae [30]): 128 µg/mL (≈ 304 µM); MIC (Pseudomonas aeruginosa [31]): 2 µg/mL (≈ 4.75 µM); MIC [32]: 8 µg/mL (≈ 19 µM); MIC (Escherichia coli [33]): 32 µg/mL (≈ 75.9 µM); MIC (Klebsiella pneumoniae [34]): 128 µg/mL (≈ 304 µM); MIC (Pseudomonas aeruginosa [35]): 8 µg/mL (≈ 19 µM); MIC (Klebsiella pneumoniae [36]): > 128 µg/mL; MIC (Enterococcus faecium [37]): 4 µg/mL (≈ 9.49 µM)
